High-throughput results (PubChem BioAssay)
Rows were chosen to be rich in hits. Some 0.85% of all compounds tested hit in one or more screens of this group.
V1aR counter: agonists of human V1a receptor, primary screen, counter-screen for OXTR agonist project, fluorescence, CHO-V1R cells; AID 2797, 2010; 320,000 tested, 0.25% active; Fluo-8 calcium fluorescence, agonist mode; 0% DMSO, 100% 3 nM vasopressin; activation, % at 3 µM; Vasopressin V1a receptor (Homo sapiens), P37288;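 active = activation above the mean activation of all tested compounds plus 3 SD, per screening run, cut at about 20% in these data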;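 also: signal is peak over basal fluorescence ratio across a 100 second FLIPR read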
TRPN1 ag: zebrafish TRPN1 channel agonists, primary screen, cell-based, HEK293, calcium fluorescence. transient receptor potential cation channel N1 (TRPN1/NompC), Danio rerio. HEK293 zebrafish TRPN1-YFP, Fluo-8 calcium fluorescence; 100% = response to 87 µM carbachol. activation, % at 3 µM. 220,000 tested, 0.18% active. AID 1424, 2008;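 active = activation above its plate's cutoff, the mean activation of test wells on that plate plus 3 SD, cut at about 19% in these data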;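 also: 0% = DMSO alone and 100% = 87 µM carbachol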
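System: zebrafish TRPN1-YFP in HEK293 cells / Dosing: 3 µM single point / Timing: dye loading 1 h at 37 °C, then 30 min room temperature / Signal: Fluo-8 calcium fluorescence, excitation 470-495 nm, emission 515-575 nm / Read-out basis: percent activation from peak over basal fluorescence ratio, control-normalized / Control set: high carbachol 87 µM, low DMSO alone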
OXTR ag: human OXTR agonists, primary screen, fluorescence, CHO-OTR cells, Fluo-8 calcium. Oxytocin receptor (Homo sapiens), P30559. Fluo-8 calcium fluorescence; normalized: DMSO 0%, oxytocin 100%. activation, % at 3 µM. 320,000 tested, 0.32% active;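 active = activation above the mean of all tested compounds plus 3 SD, cutoff set per screening run, cut at about 20% in these data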;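 also: peak over basal fluorescence ratio from a 100 s FLIPR kinetic read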
Target sequence (P30559 whole entry, looked up): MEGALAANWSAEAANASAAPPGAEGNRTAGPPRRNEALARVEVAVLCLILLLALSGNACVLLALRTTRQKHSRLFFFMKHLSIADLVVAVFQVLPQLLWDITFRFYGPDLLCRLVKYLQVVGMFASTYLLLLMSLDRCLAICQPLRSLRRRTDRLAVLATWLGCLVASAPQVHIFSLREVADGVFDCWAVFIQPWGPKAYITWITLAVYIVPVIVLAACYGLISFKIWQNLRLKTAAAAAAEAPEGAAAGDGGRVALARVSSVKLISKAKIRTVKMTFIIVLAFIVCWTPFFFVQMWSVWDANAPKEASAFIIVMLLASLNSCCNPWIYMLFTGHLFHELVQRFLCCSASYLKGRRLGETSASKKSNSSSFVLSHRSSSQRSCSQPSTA
TRPML3 ag: human TRPML3 channel agonists, primary screen, cell-based, HEK293 TRPML3-YFP, Fluo-8 calcium fluorescence, 3 µM; Mucolipin-3 (Homo sapiens), Q8TDD5; 100% = the carbachol control signal; activation, % at 3 µM; 220,000 tested, 0.29% active;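 active = activation above its plate's cutoff, the mean activation of the plate's test wells plus 3 SD, cut at about 12% in these data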;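 also: 0% = DMSO only wells and 100% = carbachol wells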
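Material: HEK293 cells stably carrying human TRPML3-YFP; compound dosing: single dose, 3 µM final nominal compound, 0.3% DMSO final; incubation: 1-h 37 °C dye load, 5-s basal, 120-s post-compound reads; technique: Fluo-8 intracellular calcium fluorescence, excitation 470-495 nm, emission 515-575 nm; read-out basis: percent activation from peak-to-basal fluorescence ratio, scaled between DMSO and carbachol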
OXTR potentiate: human OXTR potentiators, primary screen, fluorescence, CHO-OTR cells, Fluo-8 calcium. Oxytocin receptor (Homo sapiens), P30559. Fluo-8 calcium fluorescence, potentiator mode; 0% = oxytocin EC15, 100% = EC100. 320,000 tested, 0.061% active. activation, % at 3 µM;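 active = activation above that plate's cutoff, the mean activation of tested compounds plus 3 SD, cut at about 6.6% in these data, passing the limit was not always enough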;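 also: 100% uses oxytocin at 75 nM as the full agonist control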
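test system = CHO-OTR cells, human receptor | compound = single-point 3.0 µM | schedule = 6 min compound pre-incubation at room temperature, 100 s kinetic read | signal = Fluo-8 no-wash calcium dye fluorescence, excitation 470-495 nm, emission 515-575 nm | repeats = single well per compound, singlicate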
CRFR2-BP ag: agonists of CRF-BP/CRF-R2 complex, primary screen, cell-based, HEK293, calcium dye fluorescence, uHTS. CRF-binding protein / CRF receptor 2 complex (human). calcium dye fluorescence (FLIPR); percent of saturating CRF peptide response. activation, % at 13.2 µM. 350,000 tested, 0.46% active;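 active = activation of at least 50%, plus an integration ratio under a set limit after plate pattern correction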;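 also: plate controls were neutral control wells without compound for no effect and CRF at EC100 for full effect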
OXTR ag confirm: human OXTR agonists, confirmation, fluorescence, CHO-OTR cells, triplicate; shares compounds with OXTR ag; Fluo-8 calcium fluorescence, agonist; activation, % at 3 µM; 390 tested, 20% active; AID 434963, 2010;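 active = mean activation above about 20% derived from the earlier single-dose screen, limit read from the data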;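 also: peak over minimum fluorescence ratio per well during a 100 second FLIPR read; 0% = DMSO alone and 100% = oxytocin high control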
V1aR counter 3x: V1a receptor agonists, calcium signal, counter-screen for OXTR agonist project, triplicate, fluorescence, CHO-V1R cells; shares compounds with OXTR ag; Fluo-8 calcium fluorescence; activation, % at 3 µM; 390 tested, 10% active; AID 434991, 2010;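 active = mean activation over triplicate exceeds the hit threshold set in the earlier primary screen, cut at about 20% in these data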;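 also: peak over basal fluorescence ratio within a 100 second read; 0% = DMSO alone and 100% = 3 nM vasopressin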
* marks the source's active call; other numbers are inactive results; i = inactive; . = not tested or not shown; ! = a repeat was not active.

SMILES | V1aR counter | TRPN1 ag | OXTR ag | TRPML3 ag | OXTR potentiate | CRFR2-BP ag | OXTR ag confirm | V1aR counter 3x
O=C(Nc1nc(-c2nc3ccccc3s2)cs1)c1ccc(S(=O)(=O)N2CCOCC2)cc1 | 16 | 1 | 21* | 0 | -15 | 0 | 6 | 8
O=C1NC(=S)SC1=Cc1cccs1 | . | . | . | . | . | 6 | . | .
COc1ccc(/C=C/C(=O)NC(=S)NNC(=O)c2cccs2)cc1 | 17 | 1 | 26* | 1 | -35 | 0 | 6 | 8
COc1cc2c(cc1OC)C(Cc1ccccc1[N+](=O)[O-])=NCC2 | . | . | . | . | . | -7 | . | .
Cc1cc(C(=O)CN2C(=O)NC(C)(c3ccc(F)c(F)c3)C2=O)c(C)n1C1CC1 (configuration not stated) | . | . | . | . | . | 17 | . | .
Cc1nc2ccccc2n2c(O)c(CC(=O)O)cc12 | 15 | 0 | 24* | 1 | 2 | 89* | 1 | 2
C=CCC1(CC=C)CCCN1C(=O)c1ccc2oc(CCCC)nc2c1 | . | . | . | . | . | -2 | . | .
CCCCN1C(=O)C(CC(=O)NCc2cccc3ccccc23)CC(C(=O)N2CCOCC2)=C1C (configuration not stated) | . | . | . | . | . | 0 | . | .
CN(c1ccccc1)S(=O)(=O)c1cccc2ccccc12 | 0 | . | -2 | . | -13 | 1 | . | .
O=C(NNC(=O)c1ccncc1)Nc1ccc(N=Nc2ccccc2)cc1 | . | . | . | . | . | -2 | . | .
COc1ccc(NC(=O)CCN2CCN(S(=O)(=O)c3ccc(F)cc3)CC2)cc1 | 1 | . | -1 | . | 4 | -1 | . | .
COC1=CC(=Cc2c(N)n3nc(CC(=O)N4CCOCC4)sc3nc2=O)C=C(OC)C1=O | 8 | . | 21* | . | 0 | 151* | 55* | 97*
CC(=O)c1sc(NC(=O)Cc2c(F)cccc2Cl)nc1C | -1 | . | -1 | . | -2 | 0 | . | .
O=C1CN(C(=O)CN2CCN(S(=O)(=O)c3ccccc3)CC2)c2ccccc2N1 | . | . | . | . | . | 0 | . | .
Cc1ccc(Oc2ccc(NC(=O)Cn3ccsc3=N)cc2)cc1 | 9 | 1 | 23* | 1 | -29 | 8 | 12 | 3
COc1ccc(C(C)=O)cc1COC(=O)c1cc(=O)c2ccccc2o1 | 1 | . | 2 | . | -6 | 1 | . | .
Cc1cc(/C=C(\C#N)C(N)=O)c(C)n1-c1ccc(N2CCOCC2)c([N+](=O)[O-])c1 | 11 | -1 | 23* | 1 | -6 | 0 | 12 | 19
O=C(CCc1ccccc1)NNC(=S)NCCc1ccccc1 | 0 | . | -1 | . | -7 | 2 | . | .
COC(=O)C1=C(C)N(Cc2ccccc2)C(=NCc2cc(OC)c(OC)c(OC)c2)N[C@H]1c1cccc(F)c1 | 0 | . | 21* | . | -8 | 3 | 2 | 0
O=C(CCc1cn(Cc2ccc(F)cc2)c2ccccc12)N1CCOCC1 | 5 | . | 20* | . | -24 | 0 | -1 | 0
OC(CNC1CCCCCC1)COc1cccc2ccccc12 (configuration not stated) | 12 | . | 20* | . | -16 | 8 | 8 | 5
Cn1c(N)c(C(=O)CSc2nnc(Cc3cccs3)n2C2CC2)c(=O)n(C)c1=O | 0 | . | -1 | . | -6 | 0 | . | .
CN(C)Cc1c(O)ccc2oc(Cc3ccccc3)cc12 | 14 | 2 | 23* | 2 | -19 | 1 | 1 | 1
CCc1ccccc1OC[C@@H](O)CN[C@H]1CCCc2ccccc21 | 14 | . | 22* | . | -19 | -3 | 10 | 7
CC1CCCN(C(=O)c2cc3ccccc3cc2O)C1 (configuration not stated) | 1 | . | 0 | . | -11 | 0 | . | .
SMILES | V1aR counter | TRPN1 ag | OXTR ag | TRPML3 ag | OXTR potentiate | CRFR2-BP ag | OXTR ag confirm | V1aR counter 3x
C#CCOCCOCCOCCNc1nc(N2CCN(C(=O)CCCCCCCCCCNC(=O)[C@@H](CCC(=O)O)n3cc(CCCCCN)nn3)CC2)nc(N2CCN(C(=O)CCCCCCCCCCNC(=O)[C@H]([C@@H](C)CC)n3cc(CCCCCN)nn3)CC2)n1 | 12 | . | 15 | . | -13 | 37 | . | .
Cc1c(Cl)cccc1NC(=S)NNc1ncc(C(F)(F)F)cc1Cl | 16 | 5 | 29* | 2 | -12 | 20 | 7 | 7
COc1ccc(-n2c(O)c(C=NC3CC3)c(=O)[nH]c2=O)cc1 | 1 | 1 | 1 | 1 | -9 | 0 | . | .
COc1cc(C)nc(N(Cc2ccccc2)S(=O)(=O)c2ccccc2)n1 | -1 | 0 | -2 | 7 | -14 | 2 | . | .
Cc1ccc(Oc2ccc(OCC(=O)OC3CCS(=O)(=O)C3)cc2)cc1 (configuration not stated) | 16 | 3 | 25* | 2 | -16 | . | 2 | 6
CC(=O)Nc1ccc(OCC(O)Cn2c3ccccc3c3ccccc32)c(C)c1 (configuration not stated) | 13 | 5 | 22* | 2 | -13 | 6 | 9 | 8
CCOC(=O)c1cc2n(c1/N=C/N(C)C)-c1ccccc1C2=O | 15 | 1 | 24* | 1 | -11 | 31 | 26* | 33*
Nc1nc2ccccc2n1Cc1ccc(Cl)c(Cl)c1 | 13 | . | 25* | . | -24 | -1 | 6 | 4
COc1ccc(C(=O)Nc2ccc(N3CCN(C(C)=O)CC3)cc2)cc1[N+](=O)[O-] | -1 | 1 | 25* | 1 | -12 | . | 1 | 0
CSCCC(NC(=O)c1ccc([N+](=O)[O-])cc1Cl)C(=O)OC1CCCCC1=O (configuration not stated) | 0 | . | 0 | . | 0 | 2 | . | .
CC(=O)Oc1c(-c2ccc(Br)o2)oc2ccccc2c1=O | 1 | . | -1 | . | -10 | 14 | . | .
O=C(CCN1CCN(Cc2ccccc2)CC1)Nc1ccc(OCc2ccccc2)cc1 | 15 | 3 | 22* | 3 | -12 | 1 | 11 | 8
CCNC(=S)NNC(=O)c1ccc(OC)cc1 | 0 | 1 | 0 | 0 | -5 | 1 | . | .
OC(CNCC1CCCO1)Cn1c2ccc(Cl)cc2c2cc(Cl)ccc21 (configuration not stated) | 3 | 2 | 33* | 1 | -16 | -2 | 14 | 5
